The results in this text go back to the array DNA melting data of Ke et al. (doi:10.1101/2024.01.08.574731).

Series [1] in a line: melting temperature; fluorescence melt of hairpins on a sequencing array, two-state fit, raised by 9.35 °C to match UV melts. The note with it: sodium 0.088 M. In a few lines: (§1)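 In 50 mM Na-HEPES pH 8.0 containing 25 mM NaCl, hairpins from the library on a sequenced MiSeq flow cell were imaged for Cy3 fluorescence at 2.5 °C steps up to 60 °C, with Cy3 and quencher oligos annealed. After normalisation to pre-quench Cy3 and to control constructs, two-state fits with bootstrapping gave melting temperature and folding enthalpy. Four replicates were combined by inverse-variance weighting, and fitted temperatures were shifted up by 9.35 °C to match UV melts.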

Series [2] can be described thus: folding enthalpy; higher = less favourable; fluorescence melt of hairpins on a sequencing array, two-state fit. The note with it: sodium 0.088 M. Put shortly:
as §1

Turning to GCATAGGGAAACCTATGC (((((((....))))))), the Tm in series [1] amounted to 61.7 °C. Also, the folding enthalpy in series [2] was -44.2 kcal/mol.

For the sequence GCATATCGAAAGATTTGC (((.(((....))).))), the Tm in series [1] is 46.8 °C. The folding enthalpy in series [2] was -37 kcal/mol.

As for GCATATGAAAATATGC ((((((....)))))), the Tm in series [1] amounted to 52.9 °C. In addition, the folding enthalpy in series [2] was -29.2 kcal/mol.

Regarding GCATATGGAAACACATGC ((((.((....)).)))), in series [1], the Tm was 35.8 °C. In addition, the folding enthalpy in series [2] was -26.8 kcal/mol.

Regarding GCATATGGAAACGTATGC (((((.(....).))))), the Tm in series [1] turned out to be 47 °C. In series [2], the folding enthalpy is -33.3 kcal/mol.

As to GCATCACGAAAGTGGTGC (((.(((....))).))), the Tm in series [1] stood at 64.3 °C. In series [2], the folding enthalpy is -37.8 kcal/mol.

On to GCATCAGCGAAAGCTTGC (((..(((....)))))), for which the Tm in series [1] is 41.3 °C. Also, the folding enthalpy in series [2] was -13.2 kcal/mol.

Regarding GCATCAGGAAACCAATGC ((((..(....)..)))), the Tm in series [1] was found to be 23.8 °C. Besides, the folding enthalpy in series [2] was -12.1 kcal/mol.

Consider GCATCCCCGAAAGGGTGC (((..(((....)))))), for which the Tm in series [1] was found to be 53.5 °C. Besides, the folding enthalpy in series [2] is -17.5 kcal/mol.

As to GCATCCGAAAGGACGTGC ((((((....)))..))), the Tm in series [1] was 38.3 °C. In series [2], the folding enthalpy was -19.4 kcal/mol.

On to GCATCCGAAAGGAGATGC ((((((....)))..))), for which the Tm in series [1] came to 50.1 °C. Moreover, the folding enthalpy in series [2] was -33.6 kcal/mol.

For the sequence GCATCCGGAAACGGGTGC (((.(((....))).))), the Tm in series [1] stood at 62.7 °C. For the same sequence, in series [2], the folding enthalpy is -39.5 kcal/mol.

On to GCATCCTCGAAAGAGTGC (((..(((....)))))), for which the Tm in series [1] came out at 33.1 °C. Also, the folding enthalpy in series [2] is -19.1 kcal/mol.

With GCATCGCGAAAGCAAAGC ((.(.((....)).).)), the Tm in series [1] amounted to 38.9 °C. The folding enthalpy in series [2] is -9.75 kcal/mol.

Consider GCATCGCGAAAGCAACGC ((.(.((....)).).)), for which the Tm in series [1] is 40.6 °C. Further, in series [2], the folding enthalpy is -13.5 kcal/mol.

As for GCATCGCGAAAGCCCTGC (((..((....))..))), the Tm in series [1] stood at 33 °C. The folding enthalpy in series [2] was -7.86 kcal/mol.

For the sequence GCATCGCGAAAGCGAAGC ((.((((....)))).)), the Tm in series [1] is 61.3 °C. In addition, the folding enthalpy in series [2] is -19.1 kcal/mol.

In the case of GCATCGGGAAACCAATGC ((((.((....)).)))), in series [1], the Tm turned out to be 42.2 °C. The folding enthalpy in series [2] was -29 kcal/mol.

In the case of GCATCGGGAAACCGATAC (.(((((....))))).), the Tm in series [1] came out at 41.5 °C. In series [2], the folding enthalpy is -13.7 kcal/mol.

For the sequence GCATCTCGAAAGAGTGC (((.(((....)))))), the Tm in series [1] stood at 53.4 °C. Further, the folding enthalpy in series [2] was -49.8 kcal/mol.

Take GCATGACGAAAGTCCTGC (((.(((....))).))): the Tm in series [1] stood at 51 °C. Also, in series [2], the folding enthalpy was -34.5 kcal/mol.

GCATGAGGAAACCCATGC (((((.(....).))))): in series [1], the Tm came out at 48.6 °C. Further, the folding enthalpy in series [2] was -36.8 kcal/mol.

As for GCATGAGGAAACTCATAC (.(((((....))))).), the Tm in series [1] is 32.6 °C. In addition, in series [2], the folding enthalpy was -17.2 kcal/mol.

As to GCATGAGGAAACTCGTGC (((.(((....))).))), the Tm in series [1] amounted to 52.9 °C. In addition, in series [2], the folding enthalpy was -47.4 kcal/mol.

Regarding GCATGCGAAAGCAGTTGC ((((((....)))..))), the Tm in series [1] was determined as 43 °C. In addition, the folding enthalpy in series [2] was -16.5 kcal/mol.

Turning to GCATGCGAAAGCATCTGC ((((((....)))..))), the Tm in series [1] was determined as 47 °C. In series [2], the folding enthalpy was -13.4 kcal/mol.

As to GCATGCGAAAGCATTGC ((((((....))).))), in series [1], the Tm turned out to be 57.9 °C. Besides, in series [2], the folding enthalpy is -21.3 kcal/mol.

Take GCATGCGCGAAAGCGTGC (((..(((....)))))): the Tm in series [1] was found to be 51.8 °C. Also, the folding enthalpy in series [2] was -13.4 kcal/mol.

Turning to GCATGGAAACATGC (((((....))))), the Tm in series [1] came out at 57.4 °C. For the same sequence, in series [2], the folding enthalpy was -30.9 kcal/mol.

Take GCATGGCGAAAGCATTGC (((..((....))..))): the Tm in series [1] is 49.6 °C. Moreover, the folding enthalpy in series [2] is -20 kcal/mol.

For GCATGGCGAAAGCCGAGC ((..(((....)))..)), the Tm in series [1] amounted to 55.7 °C. The folding enthalpy in series [2] was -17.1 kcal/mol.

On to GCATGGCGAAAGCCTCGC ((..(((....)))..)), for which the Tm in series [1] was 43.7 °C. Moreover, the folding enthalpy in series [2] is -13.4 kcal/mol.

As to GCATGGCGAAAGCCTGGC ((..(((....)))..)), in series [1], the Tm was 53.4 °C. For the same sequence, in series [2], the folding enthalpy is -18.4 kcal/mol.

As to GCATGGCGAAAGCGACGC ((.(.((....)).).)), the Tm in series [1] was 38.3 °C. The folding enthalpy in series [2] was -12.7 kcal/mol.

As to GCATGGCGAAAGCTAGGC ((.(.((....)).).)), the Tm in series [1] turned out to be 52.2 °C. Besides, the folding enthalpy in series [2] was -21.6 kcal/mol.

For GCATGTCGAAAGACTGC (((.(((....)))))), the Tm in series [1] was 56.1 °C. For the same sequence, the folding enthalpy in series [2] is -35 kcal/mol.

With GCATGTGGAAACACATAC (.(((((....))))).), the Tm in series [1] was 38.6 °C. In addition, the folding enthalpy in series [2] is -14.9 kcal/mol.

As for GCATTACGAAAGTATTGC (((.(((....))).))), the Tm in series [1] was determined as 48.9 °C. The folding enthalpy in series [2] was -29.3 kcal/mol.

For the sequence GCATTAGAAATAATGC ((((((....)))))), in series [1], the Tm stood at 48.2 °C. The folding enthalpy in series [2] is -24.5 kcal/mol.

On to GCATTATCGAAAGATTGC (((..(((....)))))), for which the Tm in series [1] stood at 30.6 °C. For the same sequence, in series [2], the folding enthalpy was -14.4 kcal/mol.

Take GCATTCACGAAAGTGTGC (((..(((....)))))): the Tm in series [1] worked out at 37.6 °C. Moreover, in series [2], the folding enthalpy is -18.2 kcal/mol.

Regarding GCATTCCGAAAGGACTGC (((.(((....))).))), the Tm in series [1] stood at 50.8 °C. In addition, the folding enthalpy in series [2] is -22.2 kcal/mol.

GCATTCCGAAAGGATTGC (((.(((....))).))): in series [1], the Tm was determined as 54.4 °C. For the same sequence, in series [2], the folding enthalpy was -35.6 kcal/mol.

As for GCATTCGAAAGAAGATGC ((((((....)))..))), the Tm in series [1] was 36.2 °C. For the same sequence, in series [2], the folding enthalpy is -17.7 kcal/mol.

With GCATTCGAAAGAATATGC ((((((....)))..))), the Tm in series [1] stood at 36.1 °C. Further, the folding enthalpy in series [2] is -24.8 kcal/mol.

For the sequence GCATTCGAAAGAATGC ((((((....)))))), in series [1], the Tm was 69.2 °C. Moreover, in series [2], the folding enthalpy is -28.3 kcal/mol.

GCATTCGAAAGAATTTGC ((((((....)))..))): the Tm in series [1] came to 30.2 °C. For the same sequence, the folding enthalpy in series [2] is -16.9 kcal/mol.

For GCATTCGGAAACAAATGC (((((.(....).))))), in series [1], the Tm was determined as 38 °C. In addition, the folding enthalpy in series [2] is -28.9 kcal/mol.

For the sequence GCATTCGGAAACGAACGC ((.((((....)))).)), in series [1], the Tm is 46.7 °C. Also, the folding enthalpy in series [2] is -37.2 kcal/mol.

Regarding GCATTCGGAAACGGATGC ((((.((....)).)))), in series [1], the Tm was determined as 54 °C. In series [2], the folding enthalpy is -36.9 kcal/mol.

Consider GCATTCTCGAAAGAGTGC (((..(((....)))))), for which the Tm in series [1] stood at 40.9 °C. Besides, in series [2], the folding enthalpy was -24.3 kcal/mol.

Take GCATTGCGAAAGCAGAGC ((..(((....)))..)): in series [1], the Tm is 47.5 °C. The folding enthalpy in series [2] was -18.2 kcal/mol.

GCATTGCGAAAGCAGCGC ((..(((....)))..)): the Tm in series [1] stood at 54.9 °C. In addition, the folding enthalpy in series [2] was -16.1 kcal/mol.

Take GCATTGCGAAAGCATTGC (((.(((....))).))): the Tm in series [1] is 55.4 °C. Besides, in series [2], the folding enthalpy is -52.2 kcal/mol.

In the case of GCATTGCGAAAGCCAAGC ((.(.((....)).).)), the Tm in series [1] turned out to be 28.6 °C. For the same sequence, the folding enthalpy in series [2] was -9.84 kcal/mol.
